Converted amounts (≈) assume the structure as drawn.
Experiments:
Assay type in all cases: functional
[1] = Antifungal activity against Rhodotorula bogoriensis MUCL 11796 after 24 hrs by microdilution method
Summary of the method: (§1)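 Broth microdilution used stock inocula in saline at 0.5 McFarland. A log2 dilution series (0–500 mg/L) was made in double-concentration RPMI-1640 with glutamine and a pH indicator, without bicarbonate. Plates were incubated at 37 °C without agitation: C. albicans and R. bogoriensis 24 h, A. flavus 48 h, F. solani 72 h. Absorbance was read at 530 nm to give the MIC.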

Aspergillus flavus [2] = test: Antifungal activity against Aspergillus flavus ATCC 44310 at 0.1 mg/uL per disc after 48 hrs by disc diffusion test
Candida albicans [3] = test: Antifungal activity against Candida albicans IHEM 374 after 24 hrs by microdilution method; conditions: IHEM 374, 24 h; summary of the method: as §1
Fusarium solani [4] = test: Antifungal activity against Fusarium solani CBS 230.34 after 48 to 72 hrs by microdilution method; summary of the method: as §1
Candida albicans [5] = test: Antifungal activity against Candida albicans IHEM 374 at 0.1 mg/uL per disc after 24 hrs by disc diffusion test
Fusarium solani [6] = test: Antifungal activity against Fusarium solani CBS 230.34 at 0.1 mg/uL per disc after 48 hrs by disc diffusion test
[7] = Antifungal activity against Rhodotorula bogoriensis MUCL 11796 at 0.1 mg/uL per disc after 24 hrs by disc diffusion test
Aspergillus flavus [8] = test: Antifungal activity against Aspergillus flavus ATCC 44310 after 48 to 72 hrs by microdilution method; summary of the method: as §1

Row | MIC [1] | MIC (Candida albicans [3]) | MIC (Fusarium solani [4]) | MIC (Aspergillus flavus [8]) | Compound | diameter of the inhibition zone (DIZ) (Aspergillus flavus [2]) | diameter of the inhibition zone (DIZ) (Candida albicans [5]) | diameter of the inhibition zone (DIZ) (Fusarium solani [6]) | inhibition zone (IZ) [7]
1 | 0.12 µg/mL (≈ 0.325 µM) | 0.25 µg/mL (≈ 0.677 µM) | 0.5 µg/mL (≈ 1.35 µM) | 0.5 µg/mL (≈ 1.35 µM) | CCN(CC)CCC(C)COc1c(Cl)cc(Cl)c2ccc(C)nc12 (centres undefined) | 10 mm | 20 mm | 20 mm | 30 mm
2 | – | – | – | – | CC(CCNCc1ccc(Cl)cc1)COc1cccc2cccnc12 (centres undefined) | 0 mm | 0 mm | 0 mm | 15 mm
3 | – | – | – | – | Clc1ccc(CNCCCCOc2cccc3ncccc23)cc1 | 0 mm | 0 mm | 0 mm | 0 mm
4 | – | – | – | – | CCN(CC)CCCCOc1c(I)cc(Cl)c2cccnc12 | 7 mm | 0 mm | 0 mm | 14 mm
5 | 0.25 µg/mL (≈ 0.56 µM) | 4 µg/mL (≈ 8.95 µM) | – | 4 µg/mL (≈ 8.95 µM) | CCN(CC)CCC(C)COc1c(I)cc(Cl)c2cccnc12 (centres undefined) | 10 mm | 7 mm | 0 mm | 30 mm
6 | 0.5 µg/mL (≈ 0.929 µM) | 0.5 µg/mL (≈ 0.929 µM) | – | 4 µg/mL (≈ 7.43 µM) | CCN(CC)CCC(C)COc1c(I)cc(I)c2cccnc12 (centres undefined) | 7 mm | 12 mm | 0 mm | 26 mm
7 | – | – | – | – | CCN(CC)CCC(C)COc1cccc2cccnc12 (centres undefined) | 0 mm | 0 mm | 0 mm | 0 mm
8 | 0.25 µg/mL (≈ 0.704 µM) | 0.5 µg/mL (≈ 1.41 µM) | – | 0.5 µg/mL (≈ 1.41 µM) | CCN(CC)CCC(C)COc1c(Cl)cc(Cl)c2cccnc12 (centres undefined) | 12 mm | 10 mm | 0 mm | 32 mm
9 | – | – | – | – | CC(CCNCc1ccc(Cl)cc1)COc1c(I)cc(I)c2cccnc12 (centres undefined) | 0 mm | 7 mm | 0 mm | 10 mm
10 | – | – | – | – | CCN(CC)CCCCOc1ccc2ncccc2c1 | 0 mm | 0 mm | 0 mm | 0 mm
11 | – | – | – | – | CCN(CC)CCCCOc1ccc(Cl)c2cccnc12 | 0 mm | 12 mm | 0 mm | 0 mm
12 | – | – | – | – | Clc1ccc(CNCCCCOc2ccc(Cl)c3cccnc23)cc1 | 0 mm | 8 mm | 0 mm | 30 mm
13 | 0.5 µg/mL (≈ 1.13 µM) | 0.25 µg/mL (≈ 0.563 µM) | – | 2 µg/mL (≈ 4.5 µM) | CCN(CC)CCC(C)COc1c(Br)cc(Br)c2cccnc12 (centres undefined) | 7 mm | 20 mm | 0 mm | 28 mm
14 | – | – | – | – | CCN(CC)CCCCOc1cccc2cccnc12 | 0 mm | 0 mm | 0 mm | 0 mm
15 | – | – | – | – | Clc1ccc(CNCCCCOc2ccc3ncccc3c2)cc1 | 0 mm | 0 mm | 0 mm | 0 mm
16 | – | – | – | – | CC(CCNCc1ccc(Cl)cc1)COc1cccc2ncccc12 (centres undefined) | 0 mm | 0 mm | 0 mm | 7 mm
17 | – | – | – | – | CCN(CC)CCCCOc1cccc2ncccc12 | 0 mm | 0 mm | 0 mm | 0 mm
